Published values pooled from the literature.
ADRB3: Beta-3 adrenergic receptor (ADRB3, Homo sapiens, UniProt P13945)
MMP13: Collagenase 3 (MMP13, Homo sapiens, UniProt P45452)

c1ccc(C(NCCNC(c2ccccc2)c2ccccc2)c2ccccc2)cc1 — inhibition (Adenosine receptor A2b (ADORA2B, Homo sapiens, UniProt P29275); cell-free assay; 10 µM): -2%
CC(C)C[C@H](NC(=O)[C@H](Cc1ccccc1)NC(=O)c1cnccn1)B(O)O — inhibition (Chymase (CMA1, Homo sapiens, UniProt P23946); enzyme activity; inhibitor; 33 µM): 84.2%
COc1ccc2[nH]c(C(O)c3ccc(Cl)cc3)c(CCNC(C)=O)c2c1 (stereo not shown) — inhibition (Calmodulin-1 (CALM1, Homo sapiens, UniProt P0DP23); enzyme activity; inhibitor; 50 µM): 40 to 50%
C#Cc1n[nH]c2c(-c3cn([C@@H](C)c4ccccc4)c(=O)[nH]c3=O)cc(F)cc12 — inhibition (Tyrosine-protein kinase JAK1 (JAK1, Homo sapiens, UniProt P23458); enzyme activity; inhibitor; 0.1 µM): -1.2%
COc1ccc(N=Nc2ccc3[nH]cc(CCN(C)C)c3c2)cc1 — inhibition (5-hydroxytryptamine receptor 4 (HTR4, Homo sapiens, UniProt Q13639); ligand displacement; radioligand; 10 µM): < 50%
O=C(NC[C@H](O)CO)[C@@H]1C[C@H](c2ccccc2)CCN1 (mixture of isomers) — inhibition (ADRB3; ligand displacement; radioligand; 10 µM): -11.2%
COc1ccc(S(=O)(=O)N2CCCCC2)cc1C — inhibition (Progesterone receptor (PGR, Homo sapiens, UniProt P06401); ligand displacement; radioligand; 10 µM): < 30%
O=C(Nc1cccnn1)N1CCN([C@@H]2CCOc3cc(C(F)(F)F)ccc32)CC1 — inhibition (Prostaglandin E2 receptor EP2 subtype (PTGER2, Homo sapiens, UniProt P43116); cell-free assay; 20 µM): -13%
C[C@H](C(=O)N[C@H]1COc2ccccc2[C@@H]1S(C)(=O)=O)c1ccc(F)cc1 — inhibition (MMP13; enzyme activity; inhibitor; 10 µM): -4%
COc1cc(Nc2ncc(F)c(Nc3ccc4c(n3)NC(=O)C(C)(C)O4)n2)cc(OC)c1OC — inhibition (Casein kinase I isoform alpha-like (CSNK1A1L, Homo sapiens, UniProt Q8N752); binding; competition with immobilised ligand; 10 µM): 0%
N=C(N)c1ccc2cc(OC(=O)c3ccc(N=C(N)N)cc3)ccc2c1 — inhibition (MMP13; enzyme activity; inhibitor; 10 µM): 75%
C#Cc1n[nH]c2c(-c3cn(C(C)c4ccccn4)c(=O)[nH]c3=O)cc(F)cc12 (stereo not shown) — inhibition (Dual specificity protein kinase CLK2 (CLK2, Homo sapiens, UniProt P49760); enzyme activity; inhibitor; 1 µM): 1.9%
COCc1c(-c2cc3cc(C)cc(OC)c3s2)c2c(N)ncnn2c1CN1CCNC(=O)C1 — inhibition (ADRB3; ligand displacement; radioligand; 10 µM): 9%
